Source: PubChem BioAssay
M5 PAM = CHRM5 positive allosteric modulation. 360,000 compounds, 0.3% hits. AID 624038. activation, % at 3 µM. CHO-K1 hM5, Fluo-8 calcium, ACh EC20 PAM; 0% = ACh EC20, 100% = ACh EC100. P08912;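 active = activation above the run cutoff, the mean activation of all test compounds plus 3 SD, cut at about 18% in these data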
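Probe or stimulus: acetylcholine, EC20 level; Assay system: human M5 receptor in CHO-K1 cells; Schedule: compound preincubation 140 s before EC20 acetylcholine addition; Technique: intracellular calcium via Fluo-8 fluorescence; Dosing: single-point, 3 µM nominal; Read-out basis: percent activation from peak-over-basal fluorescence ratio, scaled EC20-to-EC100 acetylcholine; Repeats: one well per compound, no replicates.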
M4 ag = CHRM4 agonism in calcium assay; P08173; CHO-K1 hM4/Gqi5, Fluo-8 calcium fluorescence; vehicle 0%, full acetylcholine response 100%; activation, % at 3 µM; 360,000 compounds, 0.14% hits; AID 624127;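 active = activation above the run mean over all test wells plus 3 SD, cut at about 32% in these data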;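 note: peak over basal fluorescence ratio per well then scaled between controls; 0% = DMSO wells and 100% = acetylcholine at EC100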
Target sequence (P08173 whole entry, looked up): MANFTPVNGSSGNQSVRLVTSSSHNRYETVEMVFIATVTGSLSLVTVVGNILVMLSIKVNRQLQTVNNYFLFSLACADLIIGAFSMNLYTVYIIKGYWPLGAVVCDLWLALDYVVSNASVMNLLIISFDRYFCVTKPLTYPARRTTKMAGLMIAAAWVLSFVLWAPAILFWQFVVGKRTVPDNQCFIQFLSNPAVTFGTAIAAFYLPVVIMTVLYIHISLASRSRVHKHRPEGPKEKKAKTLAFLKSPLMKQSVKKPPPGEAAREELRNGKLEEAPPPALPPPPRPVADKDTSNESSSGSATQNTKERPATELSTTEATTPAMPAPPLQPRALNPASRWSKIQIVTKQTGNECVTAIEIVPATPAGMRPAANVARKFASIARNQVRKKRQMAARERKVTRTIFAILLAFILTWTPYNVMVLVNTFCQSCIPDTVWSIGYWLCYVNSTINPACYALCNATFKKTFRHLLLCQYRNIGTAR
CHRM5 antagonist = antagonists of human muscarinic M5 receptor (CHRM5); P08912; CHO-hM5 cells, Fluo-8 calcium fluorescence, ACh EC80; inhibition, % at 3 µM; 360,000 compounds, 0.59% hits; AID 624040;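 active = inhibition above a per-plate cutoff, the mean of that plate's test compounds plus 3 SD, cut at about 27% in these data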;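 note: 0% = acetylcholine EC80 with DMSO and 100% = DMSO without agonist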
CHRM4 antagonist = blocks acetylcholine activation of human M4 receptor; P08173; CHO-hM4 cells, ACh EC80, Fluo-8 calcium fluorescence; inhibition, % at 3 µM; 360,000 compounds, 0.73% hits;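 active = inhibition above its plate's cutoff, the mean inhibition of sample wells plus 3 SD, cut at about 27% in these data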;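 note: 0% = acetylcholine EC80 with DMSO and 100% = DMSO without agonist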
CHRM4 PAM = potentiates acetylcholine response at human M4 receptor; CHO-K1 hM4/Gqi5, Fluo-8 calcium fluorescence, ACh EC20; 0% = ACh EC20, 100% = maximal ACh; activation, % at 3 µM; 360,000 compounds, 0.4% hits; AID 624126;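 active = activation above its plate's cutoff, the mean activation of sample wells plus 3 SD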
CHRM5 agonist = agonists of human muscarinic M5 receptor (CHRM5) | P08912 | CHO-K1 hM5 cells, Fluo-8 calcium fluorescence; 0% DMSO wells, 100% maximal acetylcholine response | activation, % at 3 µM | 360,000 compounds, 0.19% hits | AID 624037;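 active = activation above the run's mean over test compounds plus 3 SD, cut at about 23% in these data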;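 note: signal is peak over basal fluorescence ratio across the kinetic read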
Numbers without * were called inactive; ! = not confirmed by another sample. Only some compounds are listed: those with a hit (about 1.9% of all), similar ones and a draw of the others.

SMILES	M5 PAM	M4 ag	CHRM5 antagonist	CHRM4 antagonist	CHRM4 PAM	CHRM5 agonist
S=C1NCN(Cc2ccccc2)CN1C1CCCCC1	21*	1	-9	0	0	-1
COc1ccc(-c2csc(NC(=O)c3ccccc3S(C)(=O)=O)n2)cc1	-6	10	4	-4	0	3
CC1CCCCC1NC1=NCCS1 (centres undefined)	2	0	2	2	-1	-8
O=C(COC(=O)c1ccc(O)cc1)Nc1ccccc1-c1ccccc1	-19	13	35*	21	-13	2
COc1ccc(C(=O)/C=C2/C(=O)Nc3ccccc32)c(OC)c1	-2	9	13	29*	-15	6
O=C(Nc1ccc(Cc2ccncc2)cc1)c1ccc([N+](=O)[O-])o1	-5	4	16	10	-1	2
Cc1ccccc1C(=O)NCC(=O)NNC(=O)CCN1CCN(c2ccccc2)CC1	0	1	2	4	5	-4
CCC(C(=O)Nc1ccc(C(=O)N2CCCC2)cc1)c1ccccc1 (centres undefined)	-16	13	17	6	-8	23
CS(=O)(=O)Nc1ccccc1C(=O)NCCSc1ccccc1	-4	2	7	-2	-5	-1
CC(=O)OCc1c(C(F)(F)F)nn(C)c1Oc1ccccc1	19*	22	7	-13	15	-1
COc1cccc(/C=C2\CCC(C3CCCC3)C2=O)c1 (centres undefined)	4	1	-6	-2	-1	-1
Cc1ccccc1OCCC(=O)OCC(=O)c1c(N)n(CC(C)C)c(=O)n(C)c1=O	-14	23	34*	17	-15	5
Cc1cc(-c2cc(-c3ccccc3)on2)nc(NCC2CC2)n1	1	-1	-2	-6	29*	-1
C[N+](C)(C)CCNC(=O)c1ccccc1	9	1	-17	-7	23*	-2
COC(=O)[C@]12CCCCC=C1N(Cc1ccccc1)C(=O)[C@H](CC(=O)N1CCCCC1)C2	-14	22	7	-6	-4	5
CCC(=O)N1CCC1(C)C(=O)Nc1ncc(C)s1 (centres undefined)	0	1	10	-13	19*	3
Cc1nn(Cc2ccccc2)c(Cl)c1/C=C/C(=O)OCC(=O)N(C)C1CCS(=O)(=O)C1 (centres undefined)	-11	13	13	18	-16	1
Cc1ccc(C)c(NC(=O)NCCN2CCCCC2)c1	-5	1	17	6	-3	-10
c1ccc(CNc2c(-c3cccc(SC4CCCCC4)c3)nc3ccccn23)cc1	-34	13	22	49*!	-12	-4
O=S1(=O)CC(O)C(Nc2ccc(Cl)cc2)C1 (centres undefined)	-3	1	-7	1	2	1
CC(Oc1ccc(Cl)cc1)C(=O)NNC(=S)NC(=O)c1ccco1 (centres undefined)	-11	63*	6	13	-10	26*
CCN(CC)CCN1c2ccccc2Sc2ccccc21	-18	3	99*	89*	-18	-7
OCC1CCCN(c2nc(CN3CCCCC3)nc3scc(-c4ccccc4)c23)C1 (centres undefined)	-8	2	-1	9	-17	-10
O=C1C(Nc2ccc(O)cc2)=C/C(=N/S(=O)(=O)c2cccs2)c2ccccc21	2	9	35*	7	-10	-7
O=C(NNC(=O)c1cccc2ccccc12)c1ccc(-c2ccccc2)cc1	-16	20	6	-7	-9	-2
